We go through ten compounds from ChEMBL document CHEMBL1221249, “Synthesis and in vitro binding studies of piperazine-alkyl-naphthamides: impact of homology and sulphonamide/carboxamide bioisosteric replacement on the affinity for 5-HT1A, alpha2A, D4.2, D3 and D2L receptors” (Bioorg Med Chem Lett, 2010).

A value given as a limit tells only on which side of the number the result lay.

The target of assay [1] is T1, D(2) dopamine receptor (Homo sapiens, UniProt P14416). Kind of assay: Displacement of [3H]spiperone from human D2L receptor at 1 uM after 60 mins. On the technique in general: Displacement assays read how much labelled ligand stays bound in the presence of the test substance.
Assay [2] addresses D(4) dopamine receptor (Homo sapiens) (UniProt P21917). Description: Displacement of [3H]-YM-09151-2 from human D4.2 receptor after 60 mins.
Assay [3] addresses D(3) dopamine receptor (Rattus norvegicus) (UniProt P19020). Description: Displacement of [3H]-spiperone from rat D3 receptor after 60 mins.
Assay [4] concerns the target T1, D(2) dopamine receptor. Description: Displacement of [3H]spiperone from human D2L receptor after 60 mins. The method, boiled down: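 Cloned human D2L receptor membranes from transfected cells were incubated 60 min at 27 °C with [3H]-spiperone (0.2 nM). Buffer was 50 mM Tris-HCl pH 7.4 with 10 mM MgCl2 and 1 mM EDTA, and haloperidol (10 µM) defined non-specific binding. Bound radioactivity was collected on 0.3% PEI-soaked GF/C filters and measured by scintillation counting.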

For a further assay, the target named is D(3) dopamine receptor (Rattus norvegicus, UniProt P19020). Description: Displacement of [3H]spiperone from rat dopamine D3 receptor after 60 mins.
Assay [5] concerns the target 5-hydroxytryptamine receptor 1A (Homo sapiens) (UniProt P08908). Kind of assay: Displacement of [3H]8-OH-DPAT from human 5-HT1A receptor after 60 mins.

Sequence of D(4) dopamine receptor (Homo sapiens) (P21917 whole entry, looked up): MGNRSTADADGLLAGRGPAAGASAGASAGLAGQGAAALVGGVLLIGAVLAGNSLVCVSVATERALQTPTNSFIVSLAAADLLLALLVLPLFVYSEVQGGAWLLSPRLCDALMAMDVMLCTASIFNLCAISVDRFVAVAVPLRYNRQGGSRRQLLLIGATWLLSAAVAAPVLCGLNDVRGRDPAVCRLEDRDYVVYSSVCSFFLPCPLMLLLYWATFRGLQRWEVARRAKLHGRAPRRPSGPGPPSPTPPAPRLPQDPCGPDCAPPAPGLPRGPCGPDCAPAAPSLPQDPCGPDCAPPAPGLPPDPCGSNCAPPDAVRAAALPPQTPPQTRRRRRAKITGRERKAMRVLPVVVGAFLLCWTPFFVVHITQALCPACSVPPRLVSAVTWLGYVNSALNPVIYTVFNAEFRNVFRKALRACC
Sequence of D(3) dopamine receptor (P19020 whole entry): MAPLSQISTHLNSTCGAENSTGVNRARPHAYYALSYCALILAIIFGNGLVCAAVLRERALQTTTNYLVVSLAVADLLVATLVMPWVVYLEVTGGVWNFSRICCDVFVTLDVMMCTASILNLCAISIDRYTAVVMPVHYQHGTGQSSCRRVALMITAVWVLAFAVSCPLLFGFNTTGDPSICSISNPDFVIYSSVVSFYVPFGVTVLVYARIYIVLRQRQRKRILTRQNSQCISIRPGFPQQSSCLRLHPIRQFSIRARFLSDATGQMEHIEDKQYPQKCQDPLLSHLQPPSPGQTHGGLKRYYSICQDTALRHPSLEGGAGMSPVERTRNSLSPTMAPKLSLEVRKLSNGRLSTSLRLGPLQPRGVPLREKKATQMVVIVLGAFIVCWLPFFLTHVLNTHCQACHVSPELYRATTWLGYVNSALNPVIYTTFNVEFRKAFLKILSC
Sequence of 5-hydroxytryptamine receptor 1A (Homo sapiens) (P08908 whole entry, looked up): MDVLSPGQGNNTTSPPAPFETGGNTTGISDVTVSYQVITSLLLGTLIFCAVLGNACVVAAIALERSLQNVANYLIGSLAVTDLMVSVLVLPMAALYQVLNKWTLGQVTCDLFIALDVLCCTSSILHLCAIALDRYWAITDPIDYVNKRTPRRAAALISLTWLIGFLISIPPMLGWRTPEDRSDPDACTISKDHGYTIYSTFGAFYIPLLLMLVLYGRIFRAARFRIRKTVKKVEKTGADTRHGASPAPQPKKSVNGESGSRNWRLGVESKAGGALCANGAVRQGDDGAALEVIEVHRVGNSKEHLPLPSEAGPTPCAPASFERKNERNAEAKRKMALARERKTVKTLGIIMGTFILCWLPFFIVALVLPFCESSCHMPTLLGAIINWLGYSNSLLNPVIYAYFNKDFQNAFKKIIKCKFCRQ
T1 sequence (P14416 whole entry): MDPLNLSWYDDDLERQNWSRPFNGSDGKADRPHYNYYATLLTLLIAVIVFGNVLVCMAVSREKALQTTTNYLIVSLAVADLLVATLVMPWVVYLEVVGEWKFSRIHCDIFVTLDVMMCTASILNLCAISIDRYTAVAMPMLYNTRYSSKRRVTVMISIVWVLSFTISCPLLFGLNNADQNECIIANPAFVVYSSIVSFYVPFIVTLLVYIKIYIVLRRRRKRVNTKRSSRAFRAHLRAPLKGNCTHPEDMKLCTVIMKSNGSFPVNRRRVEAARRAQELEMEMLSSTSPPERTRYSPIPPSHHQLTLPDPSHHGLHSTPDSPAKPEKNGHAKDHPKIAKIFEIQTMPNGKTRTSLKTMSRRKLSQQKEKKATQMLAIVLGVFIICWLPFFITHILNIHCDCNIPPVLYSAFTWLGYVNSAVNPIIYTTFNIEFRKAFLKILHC

Usually inhibition stands for the relative decrease from the control value, in per cent. High values mean strong suppression, low ones little suppression. `COc1ccccc1N1CCN(CCCCNC(=O)c2ccc3ccccc3c2)CC1` had an inhibition on D(2) dopamine receptor [1] of 30%.
By Ki is commonly meant a dissociation constant, usually derived from enzyme kinetics or from competition with a known ligand. For `COc1ccccc1N1CCN(CCCCCNC(=O)c2ccc3ccccc3c2)CC1`, the Ki was 54 nM in assay [2]; 13 nM in assay [3]; 254 nM at D(2) dopamine receptor [4]; 9.36 nM at D(3) dopamine receptor; 11.1 nM in assay [5].
Turning to `COc1ccccc1N1CCN(CCCNC(=O)c2ccc3ccccc3c2)CC1`, the Ki in assay [2] worked out at 17.8 nM; in assay [3], 175 nM; at D(3) dopamine receptor, 71 nM; in assay [5], 4.59 nM. On D(2) dopamine receptor [1], this compound gave an inhibition of 46%.
Regarding `COc1ccccc1N1CCN(CCNS(=O)(=O)c2ccc3ccccc3c2)CC1`, the Ki was 24.4 nM in assay [2], 56 nM in assay [3], 348 nM on D(3) dopamine receptor and 5.19 nM in assay [5]. Also, at D(2) dopamine receptor [1], the inhibition was 44%.
For the compound `COc1ccccc1N1CCN(CCCNS(=O)(=O)c2ccc3ccccc3c2)CC1`, the Ki was found to be 112 nM in assay [2]; 58.5 nM in assay [3]; 132 nM at D(2) dopamine receptor [4]; 101 nM at D(3) dopamine receptor; 4.64 nM in assay [5].
On the same counts, the results for `COc1ccccc1N1CCN(CCCCNS(=O)(=O)c2ccc3ccccc3c2)CC1` are 62 nM, 27.5 nM, 46.5 nM, 79 nM and 4.1 nM.
As to `COc1ccccc1N1CCN(CCCCCNS(=O)(=O)c2ccc3ccccc3c2)CC1`, the Ki in assay [3] was determined as 12.5 nM; on D(2) dopamine receptor [4] it was 438 nM; at D(3) dopamine receptor, 84 nM.
In the same order, the values of `COc1ccccc1N1CCN(CCNC(=O)c2ccc3ccccc3c2)CC1` are 66 nM, 890 nM and 113 nM.
Consider `COc1ccccc1N1CCN(CCCCCCNS(=O)(=O)c2ccc3ccccc3c2)CC1`, for which the Ki in assay [2] is 9.62 nM; in assay [3], 1.97 nM; at D(2) dopamine receptor [4], 99 nM; on D(3) dopamine receptor it was at most 45 nM; in assay [5], 2.87 nM.
For `COc1ccccc1N1CCN(CCCCCCNC(=O)c2ccc3ccccc3c2)CC1`, the figures for the Ki (in assay [3]; at D(2) dopamine receptor [4]; at D(3) dopamine receptor) were 0.56 nM, 121 nM and 96 nM, respectively.
